PMC6683736 (The Journal of Cell Biology, 2019)

Key:
SGEF = test: Yeast two-hybrid screen with full-length human SGEF as bait; type: binding; conditions: mouse kidney cDNA library
Dlg1 = test: Coimmunoprecipitation of SGEF constructs with GFP-Dlg1, HEK293FT lysates; type: binding, Mouse; conditions: GFP-trap nanobodies, WB
Method in brief: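 HEK293FT cells were co-transfected by calcium phosphate; medium was changed at 24 h and cells harvested at 48 h. Lysis was in Tris-HCl pH 7.4, MgCl2, 150 mM NaCl, 1% Triton X-100 and protease inhibitors. Equal protein was incubated with GFP-Trap beads for 1 h at 4°C, washed four times, then immunoblotted with anti-GFP and anti-myc (or anti-His).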

RhoG = RhoG activity pulldown; type: cell-based, canine; conditions: normalized to total RhoG, three independent experiments
Method in brief: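 Active RhoG was pulled down with GST–ELMO from total lysates of control, SGEF-knockdown and rescue MDCK cells, then immunoblotted with anti-RhoG. Active levels were normalised to total RhoG; mean ± SEM of three independent experiments.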

MDCK cells [1] = test: Height of MDCK monolayer, confocal XZ; type: cell-based, canine; conditions: average, n = 50 cells, three independent experiments; Fig. 5 I
Method in brief: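 Confocal XZ sections of confluent control, SGEF-knockdown and rescue MDCK monolayers were acquired on a Leica SP8. Cells were stained for E-cadherin, β-catenin and nuclei, or for F-actin and Hoechst, and monolayer height was measured.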

MDCK cells [2] = test: Protein levels and junctional localization by WB and IF; type: cell-based, canine
Method in brief: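 Total lysates of confluent control, SGEF-knockdown and WT-rescue MDCK cells were immunoblotted, with tubulin as loading control. For immunofluorescence, cells were fixed in 3.7% paraformaldehyde, permeabilised with 0.1% Triton X-100 and imaged by confocal. Afadin enrichment was scored as the tricellular/bicellular junction intensity ratio (≥200 junctions, at least three fields, two experiments; Mann–Whitney U test).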

MDCK cells [3] = test: Actomyosin organization by IF; type: cell-based, canine; conditions: IF, HyVolution
Scribble = test: Coimmunoprecipitation of SGEF constructs with GFP-Scribble, HEK293FT lysates; type: binding, Human; conditions: GFP-trap nanobodies, WB
Xenopus embryos = test: Junctional localization in gastrula-stage embryos; type: in vivo, Xenopus laevis; conditions: live confocal, mNeon-tagged
Method in brief: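 Embryos were microinjected in the animal hemisphere with mRNAs, either at the two-cell stage (each cell twice) or at the four-cell stage (once). They were raised to gastrula stage (10.5–12) and live-imaged by confocal. mNeon-tagged protein was coexpressed with BFP-ZO-1 (tight junction marker) and PLEKHA7-mCherry (adherens junction marker), and the junctional-to-cytosolic intensity ratio was quantified.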

MDCK cells [4] = test: Zigzag index of tight junctions; type: cell-based, canine; conditions: average; 1 = straight line; CTRL 1.24
MDCK cells [5] = test: Apical cell area and axial ratio; type: cell-based, canine; conditions: major/minor axis aspect ratio
Method in brief: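 Apical cell area and axial ratio were measured in control, SGEF-knockdown and WT-rescue MDCK monolayers from two fields in each of two independent experiments (n = 100 cells for area, n = 150 for axial ratio). Plots show min-to-max spread.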

[6] = system: Scribble/SGEF/Dlg1 ternary complex; test: Coprecipitation of Scribble with GFP-Dlg1; type: binding; conditions: HA-Scribble and GFP-Dlg1 coexpressed, IP anti-GFP, HEK293
MDCK cells [7] = test: 3D cyst lumen formation in matrigel; type: cell-based, canine

potential binding partner for SGEF (SGEF) | Molecule | interaction with Dlg1 (Dlg1) | active RhoG level (RhoG) | cell height (MDCK cells [1]) [µm] | β-catenin and p120-catenin localization at cell–cell junctions (MDCK cells [2]; IF) | localization of Scribble and Dlg1 (MDCK cells [2]; IF, rescue of SGEF KD) | cadherin-6 levels (MDCK cells [2]; WB) | E-cadherin level and localization (MDCK cells [2]; WB and IF) | afadin expression levels and localization at AJs (MDCK cells [2]; WB and IF) | actomyosin organization at apical junction (MDCK cells [3]) | interaction with Scribble (Scribble) | localization at apical junctional complex (Xenopus embryos) | zigzag index (MDCK cells [4]) | axial ratio (MDCK cells [5]) | formation of Scribble/SGEF/Dlg1 ternary complex [6] | cysts with a single lumen (MDCK cells [7]; Fig. 10 D, red and dark green bars, CTRL 65%) [%] | cysts with an open lumen (MDCK cells [7]; Fig. 10 D, red and orange bars, CTRL 100%) [%] | E-cadherin expression in cysts (MDCK cells [7]; IF, 3D cysts) | cysts with multiple open lumens (MDCK cells [7]; matrigel, 4 d) [%]
potential binding partner for SGEF | Scribble: Scribble polarity protein, 1–1,630 |  |  |  |  |  |  |  |  |  |  |  |  |  |  |  |  |  | 
 | SGEF WT: full-length SGEF 1–871, RhoG-specific GEF, myc- or mNeon-tagged (protein, left off: myc, end not stated, kept) MDGESEVDFSSNSITPLWRRRSIPQPHQVLGRSKPRPQSYQSPNGLLITDFPVEDGGTLLAAQIPAQVPTASDSRTVHRSPLLLGAQRRAVANGGTASPEYRAASPRLRRPKSPKLPKAVPGGSPKSPANGAVTLPAPPPPPVLRPPRTPNAPAPCTPEEDLTGLTASPVPSPTANGLAANNDSPGSGSQSGRKAKDPERGLFPGPQKSSSEQKLPLQRLPSQENELLENPSVVLSTNSPAALKVGKQQIIPKSLASEIKISKSNNQNVEPHKRLLKVRSMVEGLGGPLGHAGEESEVDNDVDSPGSLRRGLRSTSYRRAVVSGFDFDSPTSSKKKNRMSQPVLKVVMEDKEKFSSLGRIKKKMLKGQGTFDGEENAVLYQNYKEKALDIDSDEESEPKEQKSDEKIVIHHKPLRSTWSQLSAVKRKGLSQTVSQEERKRQEAIFEVISSEHSYLLSLEILIRMFKNSKELSDTMTKTERHHLFSNITDVCEASKKFFIELEARHQNNIFIDDISDIVEKHTASTFDPYVKYCTNEVYQQRTLQKLLATNPSFKEVLSRIESHEDCRNLPMISFLILPMQRVTRLPLLMDTICQKTPKDSPKYEVCKRALKEVSKLVRLCNEGARKMERTEMMYTINSQLEFKIKPFPLVSSSRWLVKRGELTAYVEDTVLFSRRTSKQQVYFFLFNDVLIITKKKSEESYNVNDYSLRDQLLVESCDNEELNSSPGKNSSTMLYSRQSSASHLFTLTVLSNHANEKVEMLLGAETQSERARWITALGHSSGKPPADRTSLTQVEIVRSFTAKQPDELSLQVADVVLIYQRVSDGWYEGERLRDGERGWFPMECAKEITCQATIDKNVERMGRLLGLETNV | able to bind efficiently to Dlg1 | returned to normal | 5.61 ± 0.16 | restored to normal | restored the normal localization of both Scribble and Dlg1 | restored to normal levels | restored both the proper expression level and localization of E-cadherin | rescued to normal levels | restored the normal apical and basal actomyosin pattern | confirmed the interaction | localized efficiently to the AJC | 1.16 | could be rescued | Scribble coprecipitated efficiently with Dlg1 | 36 | 77 | restored to normal levels | 40
